Test results reported in ChEMBL document CHEMBL5303300, “EUbOPEN Chemogenomics Library - Multiplex” (2023).
Where “and” joins values, the source holds several entries; their conditions need not be identical. Equal values may be shown once.

Tests used:
U2OS = test: Multiplex assay against U2OS; format: toxicity, cell-based; conditions: human, number of replicates 2
How it was run: (§1)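 Cells were classed with CellPathfinder machine-learning gating, first as Hoechst high-intensity objects or normal cells, then (normal cells) as healthy, pyknosed or fragmented nuclei, and finally (pyknosed cells) as mitotic or apoptotic. Staining of live cells at seeding used Hoechst33342, BioTracker Green Microtubule Cytoskeleton Dye, MitoTracker Red and Annexin V Alexa Fluor 680, with imaging on a CQ1 microscope at 37°C and 5% CO2 after compound addition. Tubulin, mitochondrial-mass and membrane-permeability phenotypes are per cents of healthy-nucleus cells.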

Fibroblast = test: Multiplex assay against human fibroblast; format: toxicity, cell-based; conditions: number of replicates 2; how it was run: as §1
[1] = 24 h, 1 µM, compound concentration 1 uM
[2] = 24 h, 10 µM, compound concentration 10 uM
[3] = 48 h, 1 µM, compound concentration 1 uM
[4] = 48 h, 10 µM, compound concentration 10 uM
[5] = 12 h, 1 µM, compound concentration 1 uM
[6] = 12 h, 10 µM, compound concentration 10 uM

Q: How did the “Population Tubulin-Different-Phenotype (%)” value (U2OS; [1]) turn out when `Cc1cc(-c2cnc(N)c3c(-c4ccc5scnc5c4)csc23)n(C)n1` was run?
A: The value was 85% and 83%.

Q: And the “Population Apoptotic (%)” value (U2OS; [2])?
A: Its value is 76% and 84%.

Q: And the “Population Healthy Nuclei (%)” value (U2OS; [2])?
A: The value was 56% and 80%.

Q: What about the “Population Hoechst High Intensity Objects (%)” value (U2OS; [2]) of the same molecule?
A: The value was 1% and 0%.

Q: And the “Population Membrane Permeable-Phenotype (%)” value (U2OS; [2])?
A: The value was 8% and 7%.

Q: What about the “Population Mitochondria Different-Phenotype (%)” value (U2OS; [2]) of the same molecule?
A: The value was 29% and 19%.

Q: What about the “Population Mitotic Cells (%)” value (U2OS; [2]) of the same molecule?
A: The value was 23% and 15%.

Q: And the “Population Normal (%)” value (U2OS; [2])?
A: Its value is 98% and 99%.

Q: What about the “Population Pyknosed Nuclei (%)” value (U2OS; [2]) of the same molecule?
A: Its value is 25% and 15%.

Q: What about the “Population Tubulin-Different-Phenotype (%)” value (U2OS; [2]) of the same molecule?
A: The value was 42% and 36%.

Q: And the “Population Apoptotic (%)” value (U2OS; [3])?
A: The value was 50% and 60%.

Q: And the “Population Fragmented Nuclei (%)” value (U2OS; [3])?
A: The value was 1% and 5%.

Q: What about the “Population Healthy Nuclei (%)” value (U2OS; [3]) of the same molecule?
A: Its value is 90% and 86%.

Q: What about the “Population Hoechst High Intensity Objects (%)” value (U2OS; [3]) of the same molecule?
A: The value was 0%.

Q: And the “Population Membrane Permeable-Phenotype (%)” value (U2OS; [3])?
A: The value was 1%.

Q: What about the “Population Mitochondria Different-Phenotype (%)” value (U2OS; [3]) of the same molecule?
A: The value was 1%.

Q: And the “Population Mitotic Cells (%)” value (U2OS; [3])?
A: The value was 50% and 39%.

Q: What about the “Population Normal (%)” value (U2OS; [3]) of the same molecule?
A: The value was 100%.

Q: And the “Population Pyknosed Nuclei (%)” value (U2OS; [3])?
A: Its value is 7%.

Q: What about the “Population Tubulin-Different-Phenotype (%)” value (U2OS; [3]) of the same molecule?
A: The value was 81% and 83%.

Q: And the “Population Apoptotic (%)” value (U2OS; [4])?
A: Its value is 73% and 82%.

Q: And the “Population Fragmented Nuclei (%)” value (U2OS; [4])?
A: The value was 12% and 5%.

Q: What about the “Population Healthy Nuclei (%)” value (U2OS; [4]) of the same molecule?
A: The value was 52% and 78%.

Q: What about the “Population Hoechst High Intensity Objects (%)” value (U2OS; [4]) of the same molecule?
A: The value was 2% and 0%.

Q: And the “Population Membrane Permeable-Phenotype (%)” value (U2OS; [4])?
A: The value was 7%.

Q: And the “Population Mitochondria Different-Phenotype (%)” value (U2OS; [4])?
A: Its value is 19% and 13%.

Q: What about the “Population Mitotic Cells (%)” value (U2OS; [4]) of the same molecule?
A: The value was 26% and 17%.

Q: What about the “Population Normal (%)” value (U2OS; [4]) of the same molecule?
A: The value was 97% and 99%.

Q: What about the “Population Pyknosed Nuclei (%)” value (U2OS; [4]) of the same molecule?
A: The value was 35% and 15%.

Q: And the “Population Tubulin-Different-Phenotype (%)” value (U2OS; [4])?
A: Its value is 41% and 33%.

Q: And the “Population Apoptotic (%)” value (Fibroblast; [5])?
A: The value was 48% and 40%.

Q: And the “Population Fragmented Nuclei (%)” value (Fibroblast; [5])?
A: The value was 9% and 10%.

Q: What about the “Population Healthy Nuclei (%)” value (Fibroblast; [5]) of the same molecule?
A: Its value is 77% and 62%.

Q: And the “Population Hoechst High Intensity Objects (%)” value (Fibroblast; [5])?
A: The value was 0%.

Q: What about the “Population Membrane Permeable-Phenotype (%)” value (Fibroblast; [5]) of the same molecule?
A: The value was 4% and 10%.

Q: And the “Population Mitochondria Different-Phenotype (%)” value (Fibroblast; [5])?
A: Its value is 0% and 2%.

Q: What about the “Population Mitotic Cells (%)” value (Fibroblast; [5]) of the same molecule?
A: The value was 51% and 60%.

Q: What about the “Population Normal (%)” value (Fibroblast; [5]) of the same molecule?
A: The value was 100%.

Q: What about the “Population Pyknosed Nuclei (%)” value (Fibroblast; [5]) of the same molecule?
A: The value was 12% and 26%.

Q: What about the “Population Tubulin-Different-Phenotype (%)” value (Fibroblast; [5]) of the same molecule?
A: Its value is 14% and 15%.

Q: And the “Total Cell Count” value (Fibroblast; [5])?
A: Its value is 224 and 187.

Q: What about the “Population Apoptotic (%)” value (Fibroblast; [6]) of the same molecule?
A: The value was 66% and 51%.

Q: What about the “Population Fragmented Nuclei (%)” value (Fibroblast; [6]) of the same molecule?
A: The value was 23%.

Q: What about the “Population Healthy Nuclei (%)” value (Fibroblast; [6]) of the same molecule?
A: Its value is 61% and 62%.

Q: And the “Population Hoechst High Intensity Objects (%)” value (Fibroblast; [6])?
A: Its value is 0%.

Q: What about the “Population Membrane Permeable-Phenotype (%)” value (Fibroblast; [6]) of the same molecule?
A: The value was 12% and 20%.

Q: And the “Population Mitochondria Different-Phenotype (%)” value (Fibroblast; [6])?
A: Its value is 2% and 0%.

Q: And the “Population Mitotic Cells (%)” value (Fibroblast; [6])?
A: Its value is 33% and 48%.

Q: What about the “Population Normal (%)” value (Fibroblast; [6]) of the same molecule?
A: The value was 99% and 100%.

Q: What about the “Population Pyknosed Nuclei (%)” value (Fibroblast; [6]) of the same molecule?
A: The value was 15% and 14%.

Q: What about the “Population Tubulin-Different-Phenotype (%)” value (Fibroblast; [6]) of the same molecule?
A: Its value is 76% and 56%.

Q: And the “Total Cell Count” value (Fibroblast; [6])?
A: Its value is 240 and 224.

Q: What about the “Population Apoptotic (%)” value (Fibroblast; [1]) of the same molecule?
A: The value was 50% and 60%.

Q: What about the “Population Fragmented Nuclei (%)” value (Fibroblast; [1]) of the same molecule?
A: The value was 13% and 10%.

Q: And the “Population Healthy Nuclei (%)” value (Fibroblast; [1])?
A: Its value is 75% and 64%.

Q: And the “Population Hoechst High Intensity Objects (%)” value (Fibroblast; [1])?
A: The value was 0%.

Q: And the “Population Membrane Permeable-Phenotype (%)” value (Fibroblast; [1])?
A: The value was 1% and 6%.

Q: And the “Population Mitochondria Different-Phenotype (%)” value (Fibroblast; [1])?
A: The value was 0% and 3%.

Q: What about the “Population Mitotic Cells (%)” value (Fibroblast; [1]) of the same molecule?
A: Its value is 50% and 39%.

Q: What about the “Population Normal (%)” value (Fibroblast; [1]) of the same molecule?
A: The value was 100%.

Q: And the “Population Pyknosed Nuclei (%)” value (Fibroblast; [1])?
A: The value was 11% and 25%.

Q: What about the “Population Tubulin-Different-Phenotype (%)” value (Fibroblast; [1]) of the same molecule?
A: The value was 10% and 13%.

Q: And the “Total Cell Count” value (Fibroblast; [1])?
A: The value was 253 and 187.

Q: And the “Population Apoptotic (%)” value (Fibroblast; [2])?
A: The value was 68% and 59%.

Q: And the “Population Fragmented Nuclei (%)” value (Fibroblast; [2])?
A: Its value is 27%.

Q: And the “Population Healthy Nuclei (%)” value (Fibroblast; [2])?
A: The value was 62% and 60%.

Q: And the “Population Hoechst High Intensity Objects (%)” value (Fibroblast; [2])?
A: Its value is 0%.

Q: What about the “Population Membrane Permeable-Phenotype (%)” value (Fibroblast; [2]) of the same molecule?
A: The value was 10% and 15%.

Q: And the “Population Mitochondria Different-Phenotype (%)” value (Fibroblast; [2])?
A: The value was 1%.

Q: And the “Population Mitotic Cells (%)” value (Fibroblast; [2])?
A: Its value is 32% and 40%.

Q: And the “Population Normal (%)” value (Fibroblast; [2])?
A: Its value is 100%.

Q: And the “Population Pyknosed Nuclei (%)” value (Fibroblast; [2])?
A: Its value is 9% and 12%.

Q: What about the “Population Tubulin-Different-Phenotype (%)” value (Fibroblast; [2]) of the same molecule?
A: Its value is 74% and 46%.

Q: What about the “Total Cell Count” value (Fibroblast; [2]) of the same molecule?
A: The value was 254 and 259.

Q: And the “Population Apoptotic (%)” value (Fibroblast; [3])?
A: Its value is 71% and 61%.

Q: And the “Population Fragmented Nuclei (%)” value (Fibroblast; [3])?
A: The value was 10% and 14%.

Q: And the “Population Healthy Nuclei (%)” value (Fibroblast; [3])?
A: The value was 83% and 67%.

Q: What about the “Population Hoechst High Intensity Objects (%)” value (Fibroblast; [3]) of the same molecule?
A: The value was 0%.

Q: And the “Population Membrane Permeable-Phenotype (%)” value (Fibroblast; [3])?
A: The value was 4% and 9%.

Q: What about the “Population Mitochondria Different-Phenotype (%)” value (Fibroblast; [3]) of the same molecule?
A: Its value is 1% and 3%.

Q: What about the “Population Mitotic Cells (%)” value (Fibroblast; [3]) of the same molecule?
A: The value was 28% and 38%.

Q: And the “Population Normal (%)” value (Fibroblast; [3])?
A: Its value is 100%.

Q: And the “Population Pyknosed Nuclei (%)” value (Fibroblast; [3])?
A: The value was 6% and 17%.

Q: And the “Population Tubulin-Different-Phenotype (%)” value (Fibroblast; [3])?
A: The value was 8% and 13%.

Q: And the “Total Cell Count” value (Fibroblast; [3])?
A: Its value is 221 and 189.

Q: And the “Population Apoptotic (%)” value (Fibroblast; [4])?
A: The value was 66% and 72%.

Q: And the “Population Fragmented Nuclei (%)” value (Fibroblast; [4])?
A: Its value is 31% and 29%.

Q: And the “Population Healthy Nuclei (%)” value (Fibroblast; [4])?
A: The value was 59% and 61%.

Q: And the “Population Hoechst High Intensity Objects (%)” value (Fibroblast; [4])?
A: The value was 0%.

Q: And the “Population Membrane Permeable-Phenotype (%)” value (Fibroblast; [4])?
A: Its value is 6% and 9%.

Q: And the “Population Mitochondria Different-Phenotype (%)” value (Fibroblast; [4])?
A: The value was 1%.

Q: And the “Population Mitotic Cells (%)” value (Fibroblast; [4])?
A: The value was 33% and 27%.

Q: What about the “Population Normal (%)” value (Fibroblast; [4]) of the same molecule?
A: Its value is 100%.

Q: And the “Population Pyknosed Nuclei (%)” value (Fibroblast; [4])?
A: Its value is 9% and 8%.

Q: And the “Population Tubulin-Different-Phenotype (%)” value (Fibroblast; [4])?
A: Its value is 71% and 54%.

Q: And the “Total Cell Count” value (Fibroblast; [4])?
A: The value was 257 and 251.
